Assay results published in ChEMBL document CHEMBL1139577, “Discovery of 3-OH-3-methylpipecolic hydroxamates: potent orally active inhibitors of aggrecanase and MMP-13” (Bioorg Med Chem Lett, 2005).

Columns and labels:
[1] = Inhibitory concentration against aggrecanase from porcine chondrocytes using [35S]-sulfate (5 mCi/ml) as radioligand and adding IL-1alpha (5 ng/ml) incubated for 10h; set-up: species or system Sus scrofa
Method in brief: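 Cell-based assay in porcine chondrocytes. Glycosaminoglycan chains were labelled by including [³⁵S]sulfate (5 mCi/ml) in the culture medium, and unincorporated label was washed out before aggrecan degradation was assessed.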

Interstitial collagenase = molecular target: T1, Interstitial collagenase (Homo sapiens, UniProt P03956); test: Inhibitory concentration against MMP-1
T1 sequence (P03956 whole entry): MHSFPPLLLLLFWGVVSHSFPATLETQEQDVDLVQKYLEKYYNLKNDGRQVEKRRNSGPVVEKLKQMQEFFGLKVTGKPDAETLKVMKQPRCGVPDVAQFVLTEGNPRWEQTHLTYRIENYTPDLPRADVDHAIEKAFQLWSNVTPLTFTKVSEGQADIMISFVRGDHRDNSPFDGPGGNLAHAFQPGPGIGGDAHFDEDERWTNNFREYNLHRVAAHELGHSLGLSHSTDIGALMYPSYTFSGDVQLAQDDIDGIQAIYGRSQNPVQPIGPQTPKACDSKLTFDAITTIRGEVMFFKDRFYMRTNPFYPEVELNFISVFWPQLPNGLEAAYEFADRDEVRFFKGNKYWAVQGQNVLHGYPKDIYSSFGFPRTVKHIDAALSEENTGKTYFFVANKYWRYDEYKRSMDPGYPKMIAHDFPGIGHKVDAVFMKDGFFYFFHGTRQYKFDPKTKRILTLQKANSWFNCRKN

[2] = Inhibitory concentration against MMP-13
[3] = molecular target: Disintegrin and metalloproteinase domain-containing protein 17 (Rattus norvegicus, UniProt Q9Z1K9); test: Inhibitory concentration against rat TACE
Sequence of Disintegrin and metalloproteinase domain-containing protein 17 (Q9Z1K9 whole entry, the tested form may be a part): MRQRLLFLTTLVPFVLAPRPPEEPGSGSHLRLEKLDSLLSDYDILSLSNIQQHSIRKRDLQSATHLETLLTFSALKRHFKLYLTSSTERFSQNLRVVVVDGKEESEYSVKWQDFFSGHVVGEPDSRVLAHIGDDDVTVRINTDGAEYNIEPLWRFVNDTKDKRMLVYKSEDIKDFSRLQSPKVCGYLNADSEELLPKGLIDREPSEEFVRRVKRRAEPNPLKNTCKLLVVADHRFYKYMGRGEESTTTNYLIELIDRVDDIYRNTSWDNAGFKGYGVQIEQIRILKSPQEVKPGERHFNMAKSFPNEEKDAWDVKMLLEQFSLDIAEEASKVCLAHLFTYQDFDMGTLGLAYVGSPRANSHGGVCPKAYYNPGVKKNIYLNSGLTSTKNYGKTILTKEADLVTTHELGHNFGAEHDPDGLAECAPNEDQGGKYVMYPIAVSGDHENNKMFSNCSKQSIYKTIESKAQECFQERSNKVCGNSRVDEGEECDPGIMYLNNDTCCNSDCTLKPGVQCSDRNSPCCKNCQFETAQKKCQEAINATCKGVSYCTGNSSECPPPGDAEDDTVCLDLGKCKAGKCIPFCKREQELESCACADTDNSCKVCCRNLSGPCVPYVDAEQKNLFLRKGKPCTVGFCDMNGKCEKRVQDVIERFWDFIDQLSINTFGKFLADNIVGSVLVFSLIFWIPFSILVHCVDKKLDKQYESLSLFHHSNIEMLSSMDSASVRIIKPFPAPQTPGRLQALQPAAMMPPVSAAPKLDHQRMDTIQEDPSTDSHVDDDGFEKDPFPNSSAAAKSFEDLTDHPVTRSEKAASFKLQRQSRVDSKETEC

[4] = molecular target: T2, A disintegrin and metalloproteinase with thrombospondin motifs 4 (Homo sapiens) (UniProt O75173); test: Inhibitory concentration at 500 nM against aggrecanase from porcine chondrocytes using [35S]-sulfate (5 mCi/ml) as radioligand and adding IL-1alpha (5 ng/ml) incubated for 10h; conditions: Sus scrofa, target entry is the homologue from another species
T2 sequence (whole entry): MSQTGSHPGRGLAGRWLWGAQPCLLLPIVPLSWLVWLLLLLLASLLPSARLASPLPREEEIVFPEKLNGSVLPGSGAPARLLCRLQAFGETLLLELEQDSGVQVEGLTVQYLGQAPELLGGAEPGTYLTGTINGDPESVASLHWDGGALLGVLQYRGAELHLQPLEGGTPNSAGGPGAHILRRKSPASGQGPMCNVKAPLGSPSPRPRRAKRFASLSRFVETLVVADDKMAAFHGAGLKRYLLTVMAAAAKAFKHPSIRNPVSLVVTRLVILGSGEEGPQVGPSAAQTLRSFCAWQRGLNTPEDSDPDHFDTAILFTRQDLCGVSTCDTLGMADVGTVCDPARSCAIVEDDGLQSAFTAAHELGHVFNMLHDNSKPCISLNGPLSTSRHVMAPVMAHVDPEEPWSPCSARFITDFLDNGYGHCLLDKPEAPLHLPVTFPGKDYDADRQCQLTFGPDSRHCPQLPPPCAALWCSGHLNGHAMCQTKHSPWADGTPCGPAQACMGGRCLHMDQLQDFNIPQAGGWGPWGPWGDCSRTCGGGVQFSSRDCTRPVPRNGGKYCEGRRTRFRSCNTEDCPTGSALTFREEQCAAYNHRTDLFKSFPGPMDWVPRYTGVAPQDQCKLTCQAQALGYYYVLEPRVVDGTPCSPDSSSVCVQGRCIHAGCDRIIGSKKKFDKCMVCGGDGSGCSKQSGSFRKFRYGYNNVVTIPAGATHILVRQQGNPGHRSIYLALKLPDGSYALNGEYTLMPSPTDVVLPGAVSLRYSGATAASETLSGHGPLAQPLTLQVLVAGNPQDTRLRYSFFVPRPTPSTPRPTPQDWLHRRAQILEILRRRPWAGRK

[5] = Half life in rat; format: ADME; conditions: in vivo
Method in brief: (§1)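 Male Sprague–Dawley rats with jugular vein catheters got an iv bolus of 5 mg/kg in glycerol formal. Jugular blood was drawn at 5, 15 and 30 min and at 1, 2, 4, 6, 8 and 24 h. Plasma was diluted with an equal volume of water, extracted with MTBE and assayed by LC–MS/MS. Parameters were derived by non-compartmental analysis.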

[6] = molecular target: 72 kDa type IV collagenase (Homo sapiens, UniProt P08253); test: Inhibitory concentration against MMP-2
Sequence of 72 kDa type IV collagenase (P08253 whole entry): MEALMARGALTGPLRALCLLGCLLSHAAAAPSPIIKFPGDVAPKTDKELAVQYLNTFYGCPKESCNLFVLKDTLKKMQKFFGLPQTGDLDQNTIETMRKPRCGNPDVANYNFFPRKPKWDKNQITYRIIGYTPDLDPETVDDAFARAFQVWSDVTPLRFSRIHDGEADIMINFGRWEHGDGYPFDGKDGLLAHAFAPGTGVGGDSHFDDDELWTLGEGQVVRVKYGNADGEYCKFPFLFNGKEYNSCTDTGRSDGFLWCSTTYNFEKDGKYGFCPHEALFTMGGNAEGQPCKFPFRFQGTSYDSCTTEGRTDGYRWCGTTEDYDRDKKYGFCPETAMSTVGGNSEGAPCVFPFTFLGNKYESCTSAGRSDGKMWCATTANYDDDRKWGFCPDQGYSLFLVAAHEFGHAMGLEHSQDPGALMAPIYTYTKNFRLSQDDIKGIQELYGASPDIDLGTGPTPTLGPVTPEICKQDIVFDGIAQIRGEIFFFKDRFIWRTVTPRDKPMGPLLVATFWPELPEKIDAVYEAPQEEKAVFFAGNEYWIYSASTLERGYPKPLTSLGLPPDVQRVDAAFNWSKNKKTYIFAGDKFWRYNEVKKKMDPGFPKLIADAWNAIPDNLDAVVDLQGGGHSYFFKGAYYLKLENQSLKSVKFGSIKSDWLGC

Stromelysin-1 = Stromelysin-1 (Homo sapiens, UniProt P08254); test: Inhibitory concentration against MMP-3
Sequence of Stromelysin-1 (P08254 whole entry): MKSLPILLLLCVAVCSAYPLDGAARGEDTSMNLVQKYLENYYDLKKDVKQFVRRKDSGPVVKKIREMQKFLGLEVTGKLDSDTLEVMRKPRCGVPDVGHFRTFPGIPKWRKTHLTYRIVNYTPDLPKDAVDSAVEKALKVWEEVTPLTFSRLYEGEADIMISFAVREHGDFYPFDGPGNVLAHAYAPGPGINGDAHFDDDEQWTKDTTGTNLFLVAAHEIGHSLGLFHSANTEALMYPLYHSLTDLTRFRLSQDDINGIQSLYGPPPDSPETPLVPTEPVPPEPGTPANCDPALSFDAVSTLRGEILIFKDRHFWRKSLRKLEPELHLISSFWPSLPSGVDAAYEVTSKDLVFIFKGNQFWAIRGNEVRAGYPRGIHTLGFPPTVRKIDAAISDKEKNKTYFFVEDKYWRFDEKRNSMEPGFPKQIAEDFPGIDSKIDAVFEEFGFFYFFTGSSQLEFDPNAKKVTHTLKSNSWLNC

Neutrophil collagenase = Neutrophil collagenase (Homo sapiens, UniProt P22894); test: Inhibitory concentration against MMP-8
Sequence of Neutrophil collagenase (P22894 whole entry): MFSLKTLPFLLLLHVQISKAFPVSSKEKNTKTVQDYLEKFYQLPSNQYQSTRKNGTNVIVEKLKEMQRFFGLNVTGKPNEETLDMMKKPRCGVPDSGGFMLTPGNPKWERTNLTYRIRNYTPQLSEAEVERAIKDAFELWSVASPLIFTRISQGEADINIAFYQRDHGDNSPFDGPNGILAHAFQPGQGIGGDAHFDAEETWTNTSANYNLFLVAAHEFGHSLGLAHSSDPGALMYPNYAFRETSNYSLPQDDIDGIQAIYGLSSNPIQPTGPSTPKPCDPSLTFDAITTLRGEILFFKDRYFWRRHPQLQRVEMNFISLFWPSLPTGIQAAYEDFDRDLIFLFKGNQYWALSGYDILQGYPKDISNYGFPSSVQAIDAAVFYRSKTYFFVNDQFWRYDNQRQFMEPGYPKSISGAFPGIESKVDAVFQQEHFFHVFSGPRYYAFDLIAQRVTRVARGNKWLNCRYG

[7] = molecular target: Matrix metalloproteinase-9 (Homo sapiens, UniProt P14780); test: Inhibitory concentration against MMP-9
Sequence of Matrix metalloproteinase-9 (P14780 whole entry): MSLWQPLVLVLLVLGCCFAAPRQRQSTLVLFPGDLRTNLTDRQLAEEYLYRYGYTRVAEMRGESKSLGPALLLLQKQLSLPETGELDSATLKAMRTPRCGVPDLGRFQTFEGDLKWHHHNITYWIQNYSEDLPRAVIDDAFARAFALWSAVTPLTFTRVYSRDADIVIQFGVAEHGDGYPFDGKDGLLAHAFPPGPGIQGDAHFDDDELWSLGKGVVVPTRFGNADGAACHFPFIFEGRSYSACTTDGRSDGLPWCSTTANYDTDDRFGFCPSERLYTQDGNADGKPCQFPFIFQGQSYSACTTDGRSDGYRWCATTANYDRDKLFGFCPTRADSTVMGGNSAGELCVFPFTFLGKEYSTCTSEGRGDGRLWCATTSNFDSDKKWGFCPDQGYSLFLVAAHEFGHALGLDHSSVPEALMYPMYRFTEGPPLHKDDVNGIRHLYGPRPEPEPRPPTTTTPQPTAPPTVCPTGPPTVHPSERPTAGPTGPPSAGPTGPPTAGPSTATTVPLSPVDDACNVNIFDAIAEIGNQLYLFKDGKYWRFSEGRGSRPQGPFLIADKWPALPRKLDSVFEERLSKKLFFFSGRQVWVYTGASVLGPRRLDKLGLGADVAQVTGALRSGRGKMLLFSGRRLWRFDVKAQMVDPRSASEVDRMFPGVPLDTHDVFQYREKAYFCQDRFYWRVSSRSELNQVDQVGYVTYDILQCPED

[8] = molecular target: Matrix metalloproteinase-14 (Homo sapiens, UniProt P50281); test: Inhibitory concentration against MMP-14
Cricetinae gen. sp. [9] = test: Potent inhibition of IL-1 induced aggrecan degradation in hamster; format: functional, Cricetulus griseus
Bos taurus [10] = species: Bos taurus; test: Inhibition of IL-1 induced collagen degradation in bovine nasal cartilage explants; format: functional
Cricetinae gen. sp. [11] = test: Potent inhibition of MMP-13 induced collagen degradation in hamster knee joints; format: functional, Cricetulus griseus; conditions: Knee joint
Cell line = test: Inhibition of IL-1 induced aggrecan degradation in human osteoarthritic cartilage; format: functional, cell-based; conditions: Cartilage tissue
Method in brief: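 Articular cartilage came from total knee replacement and was cut into 1 × 2 mm pieces. These were cultured in DMEM with 0.5% fetal bovine serum and stimulated with IL-1α (50 ng/ml) plus oncostatin M (50 ng/ml). After 48 h, released GAG in the medium was measured by DMMB; n = 2.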

Bos taurus [12] = species: Bos taurus; test: Inhibition of IL-1 induced aggrecan degradation in bovine nasal cartilage explants; format: functional
Method in brief: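 Bovine nasal cartilage plugs (4 mm diameter and length) were cultured in serum-free DMEM with IL-1α plus inhibitor. After 48 h, samples were analysed for GAG content by the DMMB assay.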

[13] = Half life in dog; format: ADME, Canis lupus familiaris; conditions: in vivo
[14] = Clearance in dog; format: ADME, organism-based, Canis lupus familiaris; conditions: plasma, read-out: Clp
[15] = Clearance in rat; format: ADME, organism-based; conditions: plasma, read-out: Clp; method in brief: as §1

Structure (SMILES) | IC50 [1] [nM] | IC50 (Interstitial collagenase) [nM] | IC50 [2] [nM] | IC50 [3] [nM] | other results
C[C@@]1(O)CCCN(S(=O)(=O)c2ccc(OCc3cccc4ccncc34)cc2)[C@H]1C(=O)NO | 17 | 7800 | 18 |  | 
CCCC[C@]1(O)CCCN(S(=O)(=O)c2ccc(OCc3ccc(F)cc3)cc2)[C@H]1C(=O)NO | 2000 | 2900 | 4.9 | 23 | 
C[C@@]1(O)CCCN(S(=O)(=O)c2ccc(OCc3ccncc3)cc2)[C@H]1C(=O)NO |  | 190 | 2 |  | inhibition [4]: 8.1%
CC[C@]1(O)CCCN(S(=O)(=O)c2ccc(OCc3ccc(F)cc3)cc2)[C@H]1C(=O)NO | 490 | 1100 | 3.6 | 1.7 | 
C[C@@]1(O)CCCN(S(=O)(=O)c2ccc(OCc3ccc(F)cc3)cc2)[C@H]1C(=O)NO (stereo in doubt; 11) | 120 | 420 | 3.7 | 14 | 
C[C@@]1(O)CCCN(S(=O)(=O)c2ccc(OCc3cccc4cccnc34)cc2)[C@H]1C(=O)NO | 19 | 120 | 4.1 |  | 
C[C@@]1(O)CCCN(S(=O)(=O)c2ccc(OCc3ccccc3C#N)cc2)[C@H]1C(=O)NO |  | 2700 | 9.7 |  | inhibition [4]: 55%
C[C@@]1(O)CCCN(S(=O)(=O)c2ccc(OCc3ccccc3Cl)cc2)[C@H]1C(=O)NO | 3.7 |  | 1 |  | 
Cc1ncccc1COc1ccc(S(=O)(=O)N2CCC[C@@](C)(O)[C@@H]2C(=O)NO)cc1 | 51 | 1600 | 1.5 |  | 
CC[C@@]1(O)CCCN(S(=O)(=O)c2ccc(OCc3ccc(F)cc3)cc2)[C@H]1C(=O)NO | 500 | 500 | 1.6 | 18 | 
C[C@@]1(O)CCCN(S(=O)(=O)c2ccc(OCc3cnccn3)cc2)[C@H]1C(=O)NO |  | 1600 | 7.4 |  | inhibition [4]: 8%
Cc1c(F)cccc1COc1ccc(S(=O)(=O)N2CCC[C@@](C)(O)[C@@H]2C(=O)NO)cc1 | 11 | 1300 | 3.2 | 10 | 
COc1ccccc1COc1ccc(S(=O)(=O)N2CCC[C@@](C)(O)[C@@H]2C(=O)NO)cc1 |  | 2600 | 18 |  | inhibition [4]: 73%
C[C@@]1(O)CCCN(S(=O)(=O)c2ccc(OCc3ccccc3F)cc2)[C@H]1C(=O)NO | 14 | 180 | 0.49 |  | 
Cc1cc(F)ccc1COc1ccc(S(=O)(=O)N2CCC[C@@](C)(O)[C@@H]2C(=O)NO)cc1 | 4.7 |  | 2.9 | 15 | 
Cc1ccccc1COc1ccc(S(=O)(=O)N2CCC[C@@](C)(O)[C@@H]2C(=O)NO)cc1 | 6.9 | 310 | 0.65 |  | 
C[C@@]1(O)CCCN(S(=O)(=O)c2ccc(OCc3ccnc(Cl)c3)cc2)[C@H]1C(=O)NO | 15 | 520 | 0.43 |  | 
C[C@@]1(O)CCCN(S(=O)(=O)c2ccc(OCc3ccc(F)cc3Cl)cc2)[C@H]1C(=O)NO | 1.5 | 310 | 0.9 |  | half-life [5]: 120 min; IC50 [6]: 4 nM; IC50 (Stromelysin-1): 5 nM; IC50 (Neutrophil collagenase): 1 nM; IC50 [7]: 11 nM; IC50 [8]: 83 nM; ED50 (Cricetinae gen. sp. [9]): 4.6 mg/kg; IC50 (Bos taurus [10]): 100 nM; ED50 (Cricetinae gen. sp. [11]): 13 mg/kg; IC50 (Cell line): 6 nM; IC50 (Bos taurus [12]): 10.3 nM; half-life [13]: 276 min; clearance [14]: 11 mL/min/kg; clearance [15]: 13 mL/min/kg
CC1(C)C[C@@H](O)CN(S(=O)(=O)c2ccc(OCc3ccc(Cl)cc3Cl)cc2)[C@H]1C(=O)NO |  |  |  |  | half-life [5]: 120 min; half-life [13]: 120 min; clearance [14]: 25 mL/min/kg; clearance [15]: 44 mL/min/kg
C[C@@]1(O)CCCN(S(=O)(=O)c2ccc(OCc3cccc(F)c3)cc2)[C@H]1C(=O)NO | 85 | 340 | 1.5 |  | 
C[C@@]1(O)CCCN(S(=O)(=O)c2ccc(OCc3cccc(Cl)c3)cc2)[C@H]1C(=O)NO | 78 | 860 | 2.5 |  | 
C[C@@]1(O)CCCN(S(=O)(=O)c2ccc(OCc3ccc(Cl)cc3F)cc2)[C@H]1C(=O)NO | 7.9 | 120 | 0.87 |  | 
C[C@]1(O)CCCN(S(=O)(=O)c2ccc(OCc3ccc(F)cc3)cc2)[C@H]1C(=O)NO | > 1000 | 1100 | 6.5 | 11 | 
C[C@@]1(O)CCCN(S(=O)(=O)c2ccc(OCc3ccc(F)cc3)cc2)[C@H]1C(=O)NO (stereo in doubt; 17) |  | 420 |  | 14 | 
Cc1ccc(F)cc1COc1ccc(S(=O)(=O)N2CCC[C@@](C)(O)[C@@H]2C(=O)NO)cc1 | 15 |  | 2.5 |  | 
